# Reference: PMC9934531 (bioRxiv, 2023)
# Where two headings read alike, the source gives them in different places.
# Legend:
# [1] = target: hydrophobic patch of cNTnC in the presence of cTnIsp; conditions: cited from earlier work
# [2] = test system: cardiac trabeculae; experiment: Calcium sensitivity of force generation in isolated cardiac trabeculae; type: cell-based, rat; conditions: 20 μM compound
# Method in brief: (§1)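 Four male Sprague Dawley rats (7–9 months); cardiac trabeculae (n=10) and soleus fibers (n=10), soleus fibers typed slow by SDS-PAGE. Force measured in activating solutions of graded pCa, first without then with 20 μM test compound. pCa50 taken from force–pCa curve fits, and the with/without difference was analysed per preparation by paired Student's t-test. Maximal force was the mean of pCa 4.0 activations (every third; n=6), without then with compound.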
# [3] = test system: slow skeletal muscle (soleus) fibers; experiment: Calcium sensitivity of force generation in slow skeletal muscle; type: cell-based, rat; conditions: 20 μM compound
# Method in brief: as §1
smiles,measurement,setting,value
"O=C(CSc1nc(-c2ccccc2)c(-c2ccccc2)[nH]1)Nc1nccs1 [Compound 7930079, 2-[(4,5-diphenyl-1H-imidazol-2-yl)thio]-N-1,3-thiazol-2-ylacetamide]",Kd,[1]; read-out: apparent experimental binding affinity,1.45 ± 0.09 µM
same,decrease in average maximal force,"[2]; pCa 4.0, cardiac trabeculae, P=0.001",8%
same,shift of force/pCa curve to higher sensitivity (ΔpCa50),"[2]; rat cardiac trabeculae, n=10, P<.01",0.05 ± 0.04 pCa unit
same,effect on average maximal force generation,"[3]; pCa 4.0, slow fibers, P=0.39",no effect
same,shift of force/pCa curve to higher sensitivity (ΔpCa50),"[3]; rat slow fibers, n=10, P<.01",0.20 ± 0.03 pCa unit
"CN1CCN(CCCN2c3ccccc3Sc3ccc(C(F)(F)F)cc32)CC1 [TFP, trifluoperazine]",Kd,[1],110 ± 20 µM
CC(C)COCC(CN(Cc1ccccc1)c1ccccc1)N1CCCC1 (centres unmarked) [bepridil],Kd,[1],380 ± 60 µM
C[C@@H]1CC(=O)NN=C1c1ccc(NN=C(C#N)C#N)cc1 [levosimendan],Kd,[1],~700 µM
